Source: PubChem
HEK293 NFkB inh = inhibitors of PMA/ionomycin-induced NF-kB reporter, primary screen, antigen receptor NF-kB inhibitor project, cell-based, HEK-293 luciferase reporter, luminescence; HEK-293 NF-kB luciferase reporter; inhibition, % at 3 µM; 0.21% of 62,000 active;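 active means inhibition above the mean of all tested compounds plus 3 SD, cut at about 40% in these data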
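Reagent: PMA plus ionomycin mix as NF-kB-activating stimulus. Assay system: NF-kB luciferase reporter HEK-293 cells. Technique: luminescence from luciferase substrate reagent. Incubation: 1 h compound pre-incubation, 16 h PMA/ionomycin at 37 °C. Benchmarks: DMSO only as uninhibited control, 10 µM reference inhibitor as full inhibition. Repeats: tested once.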
AP complement = alternative complement pathway inhibitors, primary screen, biochemical, ELISA, human serum, orthogonally pooled compounds. 0.08% of 62,000 active. LPS-coated ELISA, C3 deposition; tested in compound mixtures. inhibition, % at 5 µM;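 active means inhibition above 30% in each of the two pooled mixtures holding the compound, so the lower value exceeds 30%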
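Assay system: human serum alternative complement pathway, C3 deposition on LPS-coated wells; Dosing: 5 µM per compound in ten-compound mixtures; Detection: Anti-C3 ELISA, OD 450 nm; Buffer or medium: Mg2+-EGTA GVB++ buffer containing human serum at 1:15 dilution; Timing: 1 h at 37 °C; Replication: two different pools per compound.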
E coli RNAP = E. coli RNAP inhibitors, biochemical; DNA-directed RNA polymerase subunit beta (Escherichia coli (strain K12)), P0A8V2; E. coli RNA polymerase, fluorescence transcription assay; inhibition, %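 (tested at 10 µM)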; 0.2% of 62,000 active; in the data active means inhibition above about 20%
D1 mod = D1 CRE-luciferase signal change, two-sided – cell-based, HEK293 D1, dopamine EC30, D1 allosteric modulator project, primary screen; D(1A) dopamine receptor (Homo sapiens), P21728; B-score at 10 µM; dopamine EC30 potentiation; actives deviate in either direction; 5.9% of 58,000 active;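 active means luminescence count or its row- and column-corrected plate score outside the 99.7% band of the plate's sample wells, on either side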
DAT uptake mod = changed hDAT dopamine uptake under cocaine IC80, either direction, primary screen, cocaine antagonist project, cell-based, LLC-PK1 hDAT, [14C]-dopamine uptake, MLSMR; B-score at 10 µM; LLC-PK1 hDAT cells, [14C]-dopamine uptake with cocaine IC80; actives deviate in either direction; 1.3% of 110,000 active;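 active means Z score or B-score, a plate-position-corrected score, falls beyond the plate's 99.7% confidence bounds, in either direction; inactive means both scores lie inside the 99.7% bounds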
Target sequence (Q01959 whole entry, looked up): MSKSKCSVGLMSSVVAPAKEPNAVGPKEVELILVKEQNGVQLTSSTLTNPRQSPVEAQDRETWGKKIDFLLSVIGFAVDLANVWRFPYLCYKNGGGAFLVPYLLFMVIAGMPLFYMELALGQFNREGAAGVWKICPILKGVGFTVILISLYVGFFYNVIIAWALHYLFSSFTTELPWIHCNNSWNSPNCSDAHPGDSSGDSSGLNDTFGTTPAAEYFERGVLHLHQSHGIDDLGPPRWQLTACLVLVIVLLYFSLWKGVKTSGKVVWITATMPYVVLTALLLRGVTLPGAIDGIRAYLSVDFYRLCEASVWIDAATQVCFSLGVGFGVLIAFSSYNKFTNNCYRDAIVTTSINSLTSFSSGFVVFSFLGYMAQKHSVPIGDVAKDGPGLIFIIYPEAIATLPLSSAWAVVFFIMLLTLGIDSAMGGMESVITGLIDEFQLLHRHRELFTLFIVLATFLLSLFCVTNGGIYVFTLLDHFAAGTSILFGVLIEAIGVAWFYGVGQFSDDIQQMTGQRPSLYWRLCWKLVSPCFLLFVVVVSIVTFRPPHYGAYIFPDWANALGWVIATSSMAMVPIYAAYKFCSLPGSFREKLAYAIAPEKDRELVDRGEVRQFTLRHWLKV
Of the large screens only hits and unclear results are named; the others gave an inactive call. Only a selection was taken, and hits are over-represented in it overall.

N#CC1=C(Nc2ccccc2)SC=C(c2ccc(Br)cc2)N=C1N1CCOCC1	DAT uptake mod -6.21 (no result: HEK293 NFkB inh, AP complement, E coli RNAP, D1 mod)
C=C1CCN([C@@H](CC(C)C)C(=O)N2CCOCC2)S(=O)(=O)c2ccccc21	none (no result: HEK293 NFkB inh, AP complement, E coli RNAP, D1 mod)
CCC(C)Sc1nc2c(c(=O)[nH]c(=O)n2C)n1C (stereo unspecified)	none
O=C1CC(=O)CC(c2ccccc2Cl)C1	none
C=CCn1c(SCC(=O)Nc2cc(C)on2)nc2sc(C)c(C)c2c1=O	none (no result: HEK293 NFkB inh, AP complement, E coli RNAP, D1 mod)
COc1cc(/C=N/NC(=O)COc2ccc(Cl)cc2)ccc1OS(=O)(=O)c1ccc(C)cc1	DAT uptake mod -8.3 (no result: HEK293 NFkB inh, AP complement, E coli RNAP, D1 mod)
COc1ccc(NC(=O)CCCCn2c(=O)[nH]c3ccccc3c2=O)cc1	DAT uptake mod -7.7
Cc1noc(C)c1COc1ccc(C(=O)OCc2nnc(-c3ccc(Cl)cc3)o2)cc1	none
CCC(NS(=O)(=O)c1ccc(C)cc1)C(=O)Nc1ccc(NC(C)=O)cc1 (stereo unspecified)	none
CC1CCN(C(=O)c2ccc(CSc3nc4ccncc4n3Cc3ccc(F)cc3)cc2)CC1	DAT uptake mod 3.51 (no result: HEK293 NFkB inh, AP complement, E coli RNAP, D1 mod)
O=C(Cn1c(C(=O)N2CCN(C3CCCC3)CC2)cc2sccc21)c1ccccc1	DAT uptake mod 2.49 (no result: E coli RNAP)
CCOC(=O)c1cc2c(=O)n3cccc(C)c3nc2n(CCCOC)c1=NC(=O)c1cccnc1	none (no result: D1 mod)
COc1ccc(CCNC(=O)CSc2ccc(-c3ccccc3)nn2)cc1OC	DAT uptake mod 2 (no result: HEK293 NFkB inh, AP complement, E coli RNAP, D1 mod)
COc1cccc(-n2ccnc2SCC(=O)Nc2cc(OC)ccc2OC)c1	DAT uptake mod 1.52
CCOc1ccc(N2C(=O)CC(N3CCN(C(=O)c4ccco4)CC3)C2=O)cc1 (stereo unspecified)	none
COc1cc(-c2cc(C(=O)N3CCN(c4ccccn4)CC3)c3ccccc3n2)cc(OC)c1OC	D1 mod -4, DAT uptake mod 3.7
Cc1nc(NC(=O)c2cc3c(s2)CCCCC3)sc1C(=O)N(C)C	DAT uptake mod 2.32
COc1ccc(-c2cc(C(=O)N3CCN(c4ccccn4)CC3)c3ccccc3n2)cc1	none
COc1ccc(/C=N/NS(=O)(=O)c2ccccc2)cc1OS(=O)(=O)c1ccc(C)cc1	none (no result: HEK293 NFkB inh, AP complement, E coli RNAP, D1 mod)
Cc1ccccc1NC(=O)c1cnc2ccccn2c1=O	D1 mod -5.82
O=C(NC1CC1)C1=C[C@@H](c2ccc(Br)cc2)C[C@@H](OCc2ccc(CO)cc2)O1	none (no result: HEK293 NFkB inh, AP complement, E coli RNAP, D1 mod)
COc1ccc(N2CCCn3c2nc2c3c(=O)n(Cc3ccccc3F)c(=O)n2C)c(OC)c1	none
CC[C@H](C)[C@H](NC(=O)c1ccc(Cl)cc1)C(=O)OCC(=O)c1ccc2c(c1)NC(=O)CO2	none (no result: HEK293 NFkB inh, AP complement, E coli RNAP, D1 mod)
CCNS(=O)(=O)c1ccc(Br)c(OC)c1	none (no result: HEK293 NFkB inh, AP complement, E coli RNAP, D1 mod)
CCCCCCCCC[n+]1cccc2c3ccccc3ccc21	DAT uptake mod 3.2 (no result: HEK293 NFkB inh, AP complement, E coli RNAP, D1 mod)
CC(=O)N(C)C1=C(N2CCOCC2)C(=O)c2ccccc2C1=O	DAT uptake mod -4.3 (no result: HEK293 NFkB inh, AP complement, E coli RNAP, D1 mod)
O=C(CSCCO)Nc1ccc(C2CCCCC2)cc1	DAT uptake mod 3.07
Nc1nc(-c2cccc(NS(=O)(=O)c3ccccc3)c2)cs1	none
O=C(CCc1ccccc1)NC(NC(=S)Nc1ccc(Br)cc1)C(Cl)(Cl)Cl (stereo unspecified)	none (no result: HEK293 NFkB inh, AP complement, E coli RNAP, D1 mod)
Cn1c(=O)[nH]c(=O)c2c1nc(Sc1nc3ccccc3s1)n2Cc1ccccc1	D1 mod 4
CCn1c(=S)sc2nc(C)sc21	D1 mod 13.1
Cc1ccc(OCC(O)Cn2c3ccccc3c3ccccc32)cc1 (stereo unspecified)	DAT uptake mod 1.7 (no result: HEK293 NFkB inh, AP complement, E coli RNAP, D1 mod)
CCOc1ccc2[nH]c(=O)c(C(c3nnnn3Cc3ccco3)N3CCC(C)CC3)cc2c1 (stereo unspecified)	none
COc1ccc(-c2csc(N3C(=N)SCC3=O)n2)cc1	DAT uptake mod 1.85 (no result: HEK293 NFkB inh, AP complement, E coli RNAP, D1 mod)
CCOC(=O)c1c(-c2ccccc2)csc1NC(=O)c1nn(CC)cc1Br	none
CC(C)(C)c1cnnn1-c1ccc(C=O)cc1	DAT uptake mod -2.73 (no result: HEK293 NFkB inh, AP complement, E coli RNAP, D1 mod)
CCSc1nnc(NC(=O)C(CC)Oc2ccccc2)s1 (stereo unspecified)	none
COC(=O)c1ccc(-n2nnnc2SCC(=O)Nc2cc(OC)ccc2OC)cc1	none
Cc1nc(N)sc1-c1csc(Nc2ccccn2)n1	D1 mod -6.04, DAT uptake mod 4.61 (no result: E coli RNAP)
